Reference: publication PMC3320048 (Angiogenesis, 2011)
Where a SMILES comes first, the peptide text is derived from it. Bridges are numbered along the chain shown (N, C = ends). Where no end group is shown, it is not given here.

Experiments:
[1] = tested on: DU145 subcutaneous xenografts; assay: DU145 tumor treatment study; assay type: in vivo, mice; details: 300 μg i.p. 3x/week
Procedure, shortened: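 Male athymic nude mice carried 2-week-old subcutaneous DU145 flank xenografts averaging 40 mm3 at the start. They received carrier or test compound (300 μg) intraperitoneally three times per week. Tumour volume was measured with calipers at each treatment time point, and mice were weighed on day 15. Groups were compared by unpaired two-tailed t test or one-way ANOVA with Tukey post hoc test.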

CLIC1 = CLIC1 (Homo sapiens, UniProt O00299); assay: Saturation binding assay
Procedure, shortened: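 Copper-coated microtiter wells were coated with 2 μg/ml purified His-tagged human CLIC1. Wells were incubated 1 h at room temperature with varying concentrations of carboxyfluorescein-labelled peptide in TBS with 200 mM n-octyl-β-D-glucoside and 1 mM CaCl2. After TBS washes, fluorescence was read at ex 485/em 520. Signal from His-tagged nucleolin-coated wells was subtracted as non-specific binding. Kd was derived from the binding curves.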

[2] = tested on: human bladder epithelial cells (HBEC); assay: LDH release in epithelial cells; assay type: cell-based; details: 150 μg/ml, 24 hours, 37°C
Procedure, shortened: (§1)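 Cells were grown at 37°C in humidified 5% CO2 and treated at about 50% confluence. Test compound (2 mg/ml stock in H2O) was added at 150 μg/ml in 2% FBS for 24 h at 37°C. LDH release was read with a commercial kit and normalised to background death in untreated cells. 0.1% (v/v) Triton X-100 defined maximal release.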

[3] = tested on: neonatal human dermal fibroblasts (NHDF); assay: LDH release in fibroblasts; assay type: cell-based; details: 150 μg/ml, 24 hours, 37°C
Procedure, shortened: as §1

proliferating HUVEC = assay: Cytotoxicity assay; assay type: cell-based
HUVEC [4] = assay: Western blot of cytosolic fractions for LC3 and cathepsins; assay type: cell-based, human
Procedure, shortened: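 Cytosolic fractions came from treated HUVEC using a subcellular fractionation kit. Proteins were resolved by SDS-PAGE, blotted to PVDF and checked for equal loading with 0.05% Ponceau S. Blots were blocked in 5% milk or BSA, probed overnight at 4°C for cathepsin C, cathepsin D and LC3B, and detected by peroxidase secondary antibodies with ECL. Lysosomes were labelled with 100 nM LysoTracker Red for 1 h before paraformaldehyde fixation.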

HUVEC [5] = assay: Flow cytometry assay of CLIC1 cell surface expression in suspended HUVEC; assay type: cell-based, human; details: peptide 300 μM
fibrinogen = details: cited from earlier work
fibronectin = details: cited from earlier work

CC[C@H](C)[C@@H]1NC(=O)[C@H](CC(C)C)NC(=O)CNC(=O)[C@@H](N)CSSC[C@@H](C(=O)O)NC(=O)[C@H](CCC(=O)O)NC(=O)[C@H](CC(N)=O)NC(=O)[C@H](CCCCN)NC(=O)[C@H](CCC(N)=O)NC(=O)[C@H]([C@@H](C)CC)NC1=O [CLT1] (H-CGLIIQKNEC-OH; disulfide 1-10)
body weight of the mice ([1]; day 15 of the treatment study): remained unchanged | Kd (CLIC1): 10.2 µM | cytotoxicity in epithelial cells (LDH release) [2]: little effect | cytotoxicity in fibroblasts (LDH release) [3]: little effect | CLT1-induced cytotoxicity at 4°C (proliferating HUVEC; HUVEC cultured at 4°C versus 37°C, 150 μg/ml, 24 hours, LDH release): protected endothelial cells from CLT1-induced cytotoxicity | cytotoxicity of CLT1 after CLIC1 knockdown (proliferating HUVEC; HUVEC, CLIC1 siRNA versus control siRNA, 24 hours, LDH release): significantly reduced | earliest time at which cytotoxicity was detected (proliferating HUVEC; HUVEC, LDH release over time): 3.5 h

CO/C1=C\C(C)=C\[C@@H](C)[C@@H](O)[C@@H](C)C/C(C)=C/C=C/[C@H](OC)[C@@H]([C@@H](C)[C@@H](O)[C@H](C)[C@@]2(O)C[C@@H](O)[C@H](C)[C@@H](C(C)C)O2)OC1=O [bafilomycin A1, reference compound]
effect of pretreatment on CLT1 cytotoxicity (LDH release) (proliferating HUVEC; HUVEC, 20 nM bafilomycin A1 for 1 hour prior to CLT1 25 μg/ml for 24 hours): ameliorated cytotoxicity of CLT1

CGLKIQKNEC (disulfide 1-10 (inferred)) [CLT1-IK1]
LC3-II conversion (autophagy marker) (HUVEC [4]; HUVEC cytosolic fractions, 7 hours, 7.5–75 μg/ml, immunoblot): did not induce | lysosome dysfunction (cathepsin C and D leakage, lysotracker) (HUVEC [4]; HUVEC, 75 μg/ml 24 hours immunoblot, 10 μg/ml fluorescein-conjugated peptide, lysotracker): did not induce

CNAGESSKNC (disulfide 1-10 (inferred)) [CLT2, reference compound]
tumor growth (tumor volume) ([1]; DU145 xenografts, n=12/treatment group): no anti-angiogenic or anti-tumor effects

GRADSP
effect on CLIC1 cell surface localization induced by CLT1-fibronectin co-aggregates (HUVEC [5]): not by an inactive peptide

GRGDSP [reference compound]
effect on CLIC1 cell surface localization induced by CLT1-fibronectin co-aggregates (HUVEC [5]): partially inhibited | effect on cytotoxic function of CLT1 (proliferating HUVEC; HUVEC, peptide 300 μM, 24 hours, LDH release): inhibited the cytotoxic function of CLT1

anginex
aggregate formation when mixed with fibrinogen (fibrinogen): form large insoluble aggregates | aggregate formation when mixed with fibronectin (fibronectin): form large insoluble aggregates
